# Assay outcomes (PubChem)
# Hep lipid drop = inhibitors of hepatocyte lipid droplet formation, primary screen, imaging, high-throughput imaging, BODIPY stain; inhibition, % at 6.5 µM; AML12 mouse hepatocytes, oleate lipid droplets; hit rate 0.4% among 240,000;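 active = lipid droplet intensity inhibited by at least 50%, with more than 500 cells counted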
#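 Material – mouse AML12 hepatocyte cell line, fixed after treatment · Compound dosing – one dose, 6.5 µM compound · Times – compound with oleate, overnight · Measured by – Image-based BODIPY and DAPI two-channel analysis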
# GRK2 aptamer HTS = compounds blocking aptamer binding on GRK2 – biochemical, human GRK2, bead flow cytometry, HTS, primary screen; hit rate 0.59% among 330,000; inhibition of aptamer binding, % at 10 µM; Beta-adrenergic receptor kinase 1 (Homo sapiens), P25098; FAM-aptamer displacement from GRK2;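 active = inhibition of aptamer binding above 40%, roughly 3 SD of noise, on plates passing a quality check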;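 note: median bead fluorescence of bound FAM aptamer so fluorescent compounds give negative values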
# TAG inh = inhibitors of triacylglycerol accumulation, primary screen, cell-based, uHTS, fluorescence, H9c2; AID 651582, 2012; inhibition, % at 12.5 µM; H9c2 cells, Nile Red lipid (TAG) fluorescence; cells loaded with 200 µM oleic acid; hit rate 0.66% among 230,000;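 active = pattern-corrected inhibition of lipid staining of at least 50% with the nuclear-stain viability signal not falling by more than 50%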;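 note: 0% = DMSO wells and 100% = triacsin C control wells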
# B2AR ag = beta2AR agonists driving receptor internalization, primary screen, cell-based, FAP fluorogen, flow cytometry; Beta-2 adrenergic receptor (Homo sapiens), P07550; Am2.2-beta2AR cells; response, % (test concentration not listed); hit rate 0.43% among 340,000;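 active = response above a set limit, near 3 SD of response in nonfluorescent compounds, cut at about 42% in these data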
# NTR1 agonist = agonists of human NTR1, primary screen, imaging, U2OS cells, beta-arrestin-GFP, high content; hit rate 0.17% among 330,000; NTR1-U2OS beta-arrestin-GFP spot imaging, agonist mode; activation, % at 20 µM;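 active = activation at or above 40% of the spot to cytoplasm intensity ratio, with at least 20 cells analyzed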;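 note: 0% = DMSO without peptide and 100% = 100 nM NTR1 peptide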
# Target sequence (P30989 whole entry, looked up): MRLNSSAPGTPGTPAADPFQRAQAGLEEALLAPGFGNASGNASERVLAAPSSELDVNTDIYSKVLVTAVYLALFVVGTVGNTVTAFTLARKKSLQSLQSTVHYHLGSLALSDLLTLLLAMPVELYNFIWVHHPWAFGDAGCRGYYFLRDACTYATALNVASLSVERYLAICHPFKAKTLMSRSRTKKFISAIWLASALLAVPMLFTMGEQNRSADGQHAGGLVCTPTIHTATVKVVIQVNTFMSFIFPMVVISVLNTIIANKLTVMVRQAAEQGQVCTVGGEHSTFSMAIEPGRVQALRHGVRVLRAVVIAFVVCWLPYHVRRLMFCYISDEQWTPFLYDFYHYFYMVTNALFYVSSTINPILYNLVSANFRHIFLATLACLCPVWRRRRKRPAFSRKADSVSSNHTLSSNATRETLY
# Arr AP2 block = inhibitors of beta-arrestin/AP2 binding, primary screen, biochemical, GPCR trafficking, flow cytometry; FITC-arrestin peptide / GST-AP2 beads; AP2 beta2 appendage carries R879A mutation; hit rate 0.31% among 340,000; AID 504490, 2011; beta-arrestin 1 C-terminal peptide binding to AP2 beta2-adaptin appendage (human); inhibition, % at 10 µM;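 active = inhibition above a set limit, near 3 SD of compounds lacking own fluorescence, cut at about 54% in these data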;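 note: plate controls were DMSO wells for no effect and 5 µM unlabelled arrestin peptide for full effect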
#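 Measured by: flow cytometry, FL1 (488/535 nm); Material: AP2 appendage R879A on GSH beads; Evaluation: percent response; Timing: pre-incubation 12 min, peptide binding 1 h, room temperature; Also added: 50 nM FITC-arrestin peptide; Medium: PBS with 0.05% Tween 20 and 0.1% BSA.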
# B2AR ag CP1 = beta2AR agonists via receptor internalization, confirmation, cell-based, FAP fluorogen, flow cytometry, single point, cherry pick 1 | shares compounds with B2AR ag | Am2.2-beta2AR cells, FAP surface receptor; active compounds read low | percent response (surface receptor), % at 10 µM | hit rate 25% among 1,100 | AID 540358, 2011;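 active = surface receptor percent response at or below 58%, roughly 3 SD from nonfluorescent compounds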
# B2AR FAP counter = flagged in Am2.2 fluorescence counterscreen for beta-2AR agonists. shares compounds with B2AR ag. Am2.2 cells, FAP fluorogen flow cytometry; active compounds read low. calls only at 10 µM. 1,100 tested, under 10 active. AID 588765;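 active = percent response below a set limit in fluorescence channel 1 and below 50% in channel 8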
# * = called active by the depositor; i = inactive; . = no result shown. This is a sample that favours compounds with a hit; in the whole collection about 2% have one here.
SMILES,Hep lipid drop,GRK2 aptamer HTS,TAG inh,B2AR ag,NTR1 agonist,Arr AP2 block,B2AR ag CP1,B2AR FAP counter
COc1ccc(-c2cc(C)no2)cc1S(=O)(=O)N1CCOc2ccc(Cl)cc21,8.2,0.0,.,46.4*,4.7,-9.3,121.1,i
Cc1ccc(C)c2c1CCC(=Cc1ccccc1[N+](=O)[O-])C2=O,.,.,-0.7,.,.,.,.,.
CCn1cc(C(=O)O)c(=O)c2cc(F)c(N3CCN(S(=O)(=O)c4ccc(NC(C)=O)cc4)CC3)cc21,6.7,0.0,0.1,56.2*,1.3,-8.0,75.9,i
C[C@@H]1CN([C@@H](C)CO)C(=O)CCCn2nncc2CO[C@H]1CN(C)C(=O)NC1CCCCC1,.,.,-10.2,.,.,.,.,.
CN1CCS/C1=C/C=C1/SC(=S)N(Cc2ccccc2)C1=O,7.7,0.0,-25.9,-99.9,.,0.3,.,.
CCOC(=O)C1=C(COC(=O)/C=C/c2ccccc2)NC(=O)NC1C (configuration not stated),.,1.0,-16.9,-9.1,0.8,0.9,.,.
Cc1cccc(NC(=O)CSc2nc3ccccc3c(=O)n2C)c1,-1.1,0.0,-20.3,-3.6,-0.5,-1.4,.,.
CCN(CC)/C(=N/S(=O)(=O)c1ccc(C)cc1)c1ccccc1,-11.5,0.0,10.1,77.7*,3.0,2.7,109.7,i
O=C(CCCCCn1c(=O)[nH]c2ccsc2c1=O)NCc1ccc(F)cc1,19.2,2.0,-10.0,108.9*,0.7,-2.6,1.5*,i
CC1(NC(=O)Cc2csc(-c3ccc(Cl)cc3)n2)CCS(=O)(=O)C1 (configuration not stated),.,2.0,0.5,-6.7,-0.9,-0.2,.,.
Cc1cccc(-c2nnc(SCc3nc4ccccc4[nH]3)n2Cc2ccco2)c1,.,0.0,.,-4.4,-0.1,2.0,115.5,i
O=C(CCn1c(=O)oc2ccc(Cl)cc21)NCCCN1CCOCC1,8.7,2.0,.,50.0*,-0.5,-2.9,98.9,i
CC(=O)NC(Cc1ccccc1)C(=O)O (configuration not stated),.,0.0,.,0.5,-2.6,-3.1,.,.
O=C1C2CCCCN2C(=O)N1CCCCN1CCN(c2cccc(C(F)(F)F)c2)CC1 (configuration not stated),.,.,-4.2,59.3*,.,35.9,69.9,i
CC1CN(S(=O)(=O)c2cccc(C(=O)NCC3COc4ccccc4O3)c2)CC(C)O1 (configuration not stated),.,0.0,14.9,2.4,-2.0,-6.5,.,.
CCN1CCN(C(=O)/C=C/c2ccc(C(C)C)cc2)CC1,.,0.0,-35.8,2.6,0.6,47.4,.,.
CC12CCC(=O)N1C(C(=O)N1CCN(S(=O)(=O)c3cccc(Cl)c3)CC1)CS2 (configuration not stated),.,0.0,-12.5,-5.5,-0.4,-7.8,.,.
CCn1c(=O)n(CC)c2cc(S(=O)(=O)Nc3ccccc3C)c(C)cc21,40.4,0.0,.,-6.9,0.0,-2.0,.,.
COc1ccc(NC(=S)c2ccncc2)cc1,-11.5,0.0,.,26.7,5.3,-4.6,.,.
CN(C)CCCn1c(SCC(=O)N2c3ccccc3Sc3ccccc32)nc2ccccc2c1=O,-3.6,0.0,.,49.2*,.,7.9,58.6,i
CC(C)NC[C@H](O)c1ccc(O)c(O)c1,.,.,-2.2,.,8.0,17.6,.,.
Cc1ccc(-c2nn3c(C)nnc3c3ccccc23)cc1S(=O)(=O)NCCO,-7.6,2.0,.,3.0,0.3,-0.5,.,.
CCOC(=O)c1c(NC(=O)COc2ccccc2OCC)sc2c1CC(C)(C)NC2(C)C,.,0.0,36.2,61.6*,5.8,-4.2,59.4,i
O=C(Nc1ccccc1)Nc1nc(-c2ccccc2)cs1,2.3,0.0,15.7,-2.1,2.7,-10.1,.,.
CS(=O)(=O)N(CC(=O)NC1CCCCC1)Cc1ccc(F)cc1,16.5,1.0,-2.7,-5.1,-0.2,0.1,.,.
SMILES,Hep lipid drop,GRK2 aptamer HTS,TAG inh,B2AR ag,NTR1 agonist,Arr AP2 block,B2AR ag CP1,B2AR FAP counter
COc1cc(C(=O)OCCNC(=O)c2ccccc2)cc(OC)c1OC,.,2.0,.,-2.7,1.1,-3.9,.,.
O=S1(=O)CCN(CCc2ccccc2)CC1,.,.,-2.6,.,.,.,.,.
Clc1ccc(OCCCNCc2ccccc2)c(Br)c1,.,0.0,.,-12.7,24.7,-1.3,.,.
CCc1ccc(N2CC(C(=O)OCC(=O)Nc3ccc(C(C)=O)cc3)CC2=O)cc1 (configuration not stated),.,0.0,1.7,-2.8,-1.4,-3.2,.,.
COC(=O)c1cc(=O)n(Cc2ccc3c(c2)OCO3)c(=Nc2ccc(F)cc2)s1,.,10.0,16.1,5.5,4.9,-6.8,.,.
Cc1cnn(-c2nc(-c3ccccc3)cc(-c3ccccc3)n2)c1,16.7,.,3.3,42.2*,15.2,0.3,16.1*,i
CCOC(=O)c1cc(NC(=O)c2ccco2)ccc1N1CCOCC1,-1.7,0.0,5.1,-24.5,-0.9,15.4,.,.
CN(CCCN1CCOCC1)Cc1cn(C)nc1-c1ccccc1F,7.0,2.0,11.6,1.2,-1.6,-11.6,130.3,i
Cn1c(=O)n(C)c2cc([N+](=O)[O-])c(N3CCN(S(=O)(=O)c4ccc(C(C)(C)C)cc4)CC3)cc21,2.3,0.0,.,48.2*,11.2,2.1,106.8,i
CCOc1cc(CNCC(O)c2ccccc2)cc(Cl)c1OC (configuration not stated),-0.9,0.0,.,-0.3,-1.2,2.2,110.4,i
CCCCOC(=O)c1ccc(Nc2ncnc3nc[nH]c23)cc1,7.9,0.0,-7.0,-1.3,0.8,32.7,.,.
CN(C)S(=O)(=O)c1ccc2c(c1)C(CC(=O)O)OC2=O (configuration not stated),0.6,3.0,14.3,48.7*,0.3,6.6,103.6,i
CCC1(c2ccccc2)NC(=O)N(CC(=O)Nc2ccc(N3CCOCC3)cc2)C1=O (configuration not stated),.,0.0,2.1,-0.9,0.7,3.7,.,.
CCN(CC)/C(=N\S(=O)(=O)c1ccccc1C)c1ccccc1,-18.6,0.0,.,4.2,0.1,-10.1,.,.
